These results are taken from ChEMBL document CHEMBL1938309, “Stereochemical diversity of AI-2 analogs modulates quorum sensing in Vibrio harveyi and Escherichia coli” (Bioorg Med Chem, 2012).

In general, EC50 refers to the concentration at which the effect is half-maximal. Usually IC50 stands for the concentration that gives 50% inhibition.

The structures appear in SMILES notation. Activity calls are given as the source filed them. The calls are words filed in the database; no cut-off is given here.

For one data set, the target named is T1, Autoinducer 2-binding periplasmic protein LuxP (Vibrio harveyi, UniProt P54300). The data set can be described thus: Agonist activity at Vibrio harveyi MM32 LuxP receptor assessed as induction of bioluminescence after 5 hrs 30 mins. The data set is classed as functional.
T1 sequence (P54300 whole entry): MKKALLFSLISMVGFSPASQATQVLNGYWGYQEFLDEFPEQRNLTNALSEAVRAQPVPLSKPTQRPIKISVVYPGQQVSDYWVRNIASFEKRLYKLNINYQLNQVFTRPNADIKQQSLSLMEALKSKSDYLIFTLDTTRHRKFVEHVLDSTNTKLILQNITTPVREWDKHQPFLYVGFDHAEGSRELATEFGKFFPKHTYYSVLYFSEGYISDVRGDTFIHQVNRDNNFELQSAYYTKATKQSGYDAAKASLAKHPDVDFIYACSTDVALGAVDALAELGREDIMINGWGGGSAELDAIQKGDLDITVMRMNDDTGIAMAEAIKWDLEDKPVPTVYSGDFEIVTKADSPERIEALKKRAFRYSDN
Settings: not given
An outline of the steps: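 MM32 reporter grown in AB medium; compounds serially diluted in 0.01 M H2SO4 water, without added DPD. Light counted as cpm after 5 h 30 min at 30 °C. EC50 from four-parameter sigmoidal fit by non-linear least squares; error bars are standard deviations.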
Turning to `CC(=O)C(=O)[C@@H](O)CO`, the concentration for a half-maximal effect (EC50) stood at 0.076 µM.

Regarding `CC(=O)C(=O)[C@H](O)[C@H](C)O`, the half-maximal effective concentration (EC50) came to 26.5 µM.

On to `CC(=O)C(=O)[C@@H](O)[C@H](C)O`, for which the EC50 was determined as 6.21 µM.

For the compound `CC(=O)C(=O)[C@H](O)[C@@H](C)O`, the EC50 was 19.5 µM.

Take `CC(=O)C(=O)[C@@H](O)[C@@H](C)O` (single isomer, unassigned): the EC50 is 0.65 µM.

System in another data set: not listed separately
Briefly: Inhibition of […]-deficient Salmonella Typhimurium Met844 Quorum sensing system by lacZ reporter gene assay. More on the design: species or system Salmonella enterica subsp. enterica serovar Typhimurium.
Settings: not given
In general terms: A reporter such as luciferase makes a cellular process visible.
Take `CCCCCC(=O)C(=O)[C@@H](O)CO`: the IC50 stood at 5 µM.

Another data set relates to Vibrio harveyi. Briefly: Growth inhibition of Vibrio harveyi MM32 at 0.1 mM after 5 hrs. The data set is classed as organism-based. The following applies: in vivo, 100 µM.
As for `CC(=O)C(=O)[C@@H](O)CO`, the “growth inhibition (GI)” value is “Toxic”.

On to `CC(=O)C(=O)[C@H](O)[C@H](C)O`, for which the “growth inhibition (GI)” value is “Toxic”.

Turning to `CC(=O)C(=O)[C@@H](O)[C@H](C)O`, the “growth inhibition (GI)” value is on record as “Toxic”.

As to `CC(=O)C(=O)[C@H](O)[C@@H](C)O`, the “growth inhibition (GI)” value was “Toxic”.

As for `CC(=O)C(=O)[C@@H](O)[C@@H](C)O` (single isomer, unassigned), the “growth inhibition (GI)” value was “Toxic”.

A further data set concerns the target T1, Autoinducer 2-binding periplasmic protein LuxP. The data set can be described thus: Antagonist activity at Vibrio harveyi MM32 LuxP receptor assessed as decrease in receptor agonist DPD-induced bioluminescence after 5 hrs 30 mins. In kind it is functional.
Settings: not given
An outline of the steps:
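V. harveyi MM32 in AB medium with 0.1 μM DPD plus serial dilutions of test compound (in 0.01 M H2SO4 water). Luminescence read as cpm after 5 h 30 min at 30 °C; IC50 by four-parameter sigmoidal non-linear least-squares fitting.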
As for `CC(=O)C(=O)[C@@H](O)[C@H](C)O`, the IC50 came out at 57.5 µM.

`CC(=O)C(=O)[C@H](O)[C@@H](C)O`: the IC50 is 160 µM.

In another data set the test system is Escherichia coli. The data set can be described thus: Agonist activity at LsrB receptor in LsrF-, LsrG-, luxS-deficient Escherichia coli KX1446 assessed as induction of lsr gene expression at 150 uM after 4.5 to 5 hrs by LacZ reporter gene assay. In kind it is functional.
Settings: not given
An outline of the steps: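 E. coli KX1446 carrying lsr-lacZ fusion grown in LB; analog diluted from 2 mM stock in 0.01 M H2SO4, final 150 μM, no DPD added. Acid-water and AI-2 controls per series; triplicate independent cultures.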
`CC(=O)C(=O)[C@H](O)[C@H](C)O`: the outcome was inactive.

`CC(=O)C(=O)[C@@H](O)[C@H](C)O`: the outcome was inactive.

Consider `CC(=O)C(=O)[C@H](O)[C@@H](C)O`, for which the outcome was inactive.

As to `CC(=O)C(=O)[C@@H](O)[C@@H](C)O` (single isomer, unassigned), the result was inactive.

Another data set addresses T1, Autoinducer 2-binding periplasmic protein LuxP. Briefly: Agonist activity at Vibrio harveyi LuxP receptor. The data set is classed as functional.
Settings: not given
`O=C(C(=O)C(F)(F)F)[C@@H](O)CO` yielded a 50% effective concentration (EC50) of 30 µM.

`CC(=O)C(=O)[C@H](O)CO` displayed an EC50 of 30 µM.

The target is the same in a further data set. Briefly: (§1) Binding affinity to Vibrio harveyi CFP/YFP-tagged LuxP receptor assessed as decrease in FRET ratio.
Settings: not given
In short, it runs like this:
(§2)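 Purified CFP-LuxP-YFP chimera, 12.5 µg ml⁻¹, in 25 mM sodium phosphate pH 8, 35 mM NaCl, 1 mM borate; serially diluted compounds (in 0.01 M H2SO4 water), 2.5 µl into 280 µl reaction. FRET ratio 527/485 nm; lower ratio indicates binding. EC50 from dose series; standard deviations shown.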
As for `CC(=O)C(=O)[C@@H](O)CO`, the half-maximal effective concentration (EC50) is 0.032 µM.

`CC(=O)C(=O)[C@H](O)[C@H](C)O`: the EC50 was found to be 10 µM.

With `CC(=O)C(=O)[C@@H](O)[C@H](C)O`, the concentration giving a half-maximal response (EC50) turned out to be 1.87 µM.

`CC(=O)C(=O)[C@H](O)[C@@H](C)O`: the EC50 was 11.6 µM.

As to `CC(=O)C(=O)[C@@H](O)[C@@H](C)O` (single isomer, unassigned), the concentration for a half-maximal effect (EC50) was determined as 0.14 µM.

A further data set deals with Autoinducer 2-binding periplasmic protein LuxP (Vibrio harveyi) (UniProt P54300). The data set is described as §1.
Chain of Autoinducer 2-binding periplasmic protein LuxP (Vibrio harveyi) (P54300 whole entry): as above
Settings: not given
In short, it runs like this:
as §2
On to `CC(=O)C(=O)[C@H](O)[C@H](C)O`, for which the Activity result is “Dose-dependent effect”.

Turning to `CC(=O)C(=O)[C@@H](O)[C@H](C)O`, the Activity result was “Dose-dependent effect”.

As to `CC(=O)C(=O)[C@H](O)[C@@H](C)O`, the Activity entry is “Dose-dependent effect”.

For `CC(=O)C(=O)[C@@H](O)[C@@H](C)O` (single isomer, unassigned), the Activity entry is “Dose-dependent effect”.

Another data set relates to Escherichia coli. Briefly: Agonist activity at LsrB receptor in LsrF-, LsrG-, luxS-deficient Escherichia coli KX1446 assessed as increase in receptor agonist DPD-induced lsr gene expression at 150 uM after 4.5 to 5 hrs by LacZ reporter gene assay. The data set is classed as functional.
Settings: not given
An outline of the steps:
(§3)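 E. coli lsr-lacZ reporter KX1446 in LB with overnight culture aliquot; analogs at final 15 or 150 μM added from 2 mM stocks in 0.01 M H2SO4, with 20 µM DPD present. Acid-water and AI-2 controls.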
As for `CC(=O)C(=O)[C@@H](O)[C@H](C)O`, the outcome was Active.

Regarding `CC(=O)C(=O)[C@H](O)[C@@H](C)O`, the result was inactive.

For the next data set, the system named is Escherichia coli. Briefly: Agonist activity at LsrB receptor in LsrF-, LsrG-, luxS-deficient Escherichia coli KX1446 assessed as increase in receptor agonist DPD-induced lsr gene expression at 15 uM after 4.5 to 5 hrs by LacZ reporter gene assay. In kind it is functional.
Settings: not given
An outline of the steps: as §3
For `CC(=O)C(=O)[C@@H](O)[C@H](C)O`, the outcome was Active.

As for `CC(=O)C(=O)[C@H](O)[C@@H](C)O`, the result was inactive.
